Square brackets hold non-standard residues; d marks the D form. Peptide text beside a SMILES is read from it. 2Nal = N[C@@H](Cc1ccc2ccccc2c1)C(=O)O
Tests used:
[1] = target: iCP-PA28-activated complex (Homo sapiens, UniProt P28062); experiment: LC-MS hydrolysis of dialanine substrates by iCP-PA28-activated complex; assay type: biochemical; details: 25 µM substrate, iCP + 7.5X PA28, 4 hours, triplicate, Fig. 3B
Method in brief: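 Purified human iCP, activated with PA28, incubated with 25 μM test substrate for 4 hours. Each substrate is a modified recognition sequence joined to a constant dialanine cargo, with expected cleavage at the amide bond between them. Products analysed by LC-MS as percent degraded. Triplicate, mean ± standard deviation. Singly modified substrates compared with the unmodified-sequence dialanine control by t-test.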

[2] = tested on: iCP over sCP; experiment: Selectivity index, mean iCP percent degraded over sCP percent degraded; assay type: biochemical

Molecule | Hydrolysis by iCP-PA28-activated complex compared with control ATMWAA [1] | Isoform selectivity for the iCP ([2]; Fig. 3C conditions) | Increase of substrate selectivity for the iCP compared with the ATMW scaffold ([2]; ratio of selectivity indices, analogue vs ATMWAA)
CSCC[C@H](NC(=O)[C@@H](NC(=O)[C@H](C)N)[C@@H](C)O)C(=O)N[C@@H](Cc1ccc2ccccc2c1)C(=O)N[C@@H](C)C(=O)N[C@@H](C)C(N)=O [ATM(2-Nal)] (H-ATM[2Nal]AA-NH2) | hydrolyzed well by the iCP | not isoform selective | 
morph-Ala-Orn-(Met?O2)-Trp(7,Me) [mAO(Met=O2) W(7,Me)] |  |  | about 3 fold
